Measurements from ChEMBL document CHEMBL1821600, “Synthesis and antiviral evaluation of α-L-2'-deoxythreofuranosyl nucleosides” (Eur J Med Chem, 2011).
Active and inactive are the calls of the source. The rule behind the calls is not given here.

What was measured:
[1] = test system: Vesicular stomatitis virus; test: Antiviral activity against Vesicular stomatitis virus infected in HEL cells assessed as inhibition of virus-induced cytopathicity upto 200 uM administered after 1 hr virus adsorption period; type: functional, organism-based
[2] = Cytotoxicity against CRFK cells at 100 ug/ml; type: cell-based, Felis catus; conditions: cat
HeLa = test: Cytotoxicity against human HeLa cells at 100 ug/ml; type: cell-based
Human alphaherpesvirus 2 = test: Antiviral activity against Herpes simplex virus type 2 infected in HEL cells assessed as inhibition of virus-induced cytopathicity upto 200 uM administered after 1 hr virus adsorption period; type: functional, organism-based
In short: (§1)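 Confluent cell monolayers (HEL for HSV-1 and HSV-2; Vero for parainfluenza-3, reovirus-1, Sindbis and Punta Toro; HeLa for Coxsackie B4 and RSV) in 96-well plates were inoculated with 100 CCID50 of virus. After 1 h adsorption, unbound virus was removed. Cells were then kept with compound at 200, 40, 8… μM. Cytopathicity was scored once untreated infected controls reached full CPE.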

Influenza A virus [3] = test: Antiviral activity against influenza A virus H1N1 infected in MDCK cells assessed as inhibition of virus-induced cytopathicity upto 200 uM administered after 1 hr virus adsorption period; type: functional, organism-based
[4] = target: T1, Thymidine kinase 2, mitochondrial (Homo sapiens, UniProt O00142); test: Inhibition of human mitochondrial TK2 assessed as inhibition of [methyl-3H]dThd phosphorylation after 30 mins by scintillation counting
T1 sequence (O00142 whole entry): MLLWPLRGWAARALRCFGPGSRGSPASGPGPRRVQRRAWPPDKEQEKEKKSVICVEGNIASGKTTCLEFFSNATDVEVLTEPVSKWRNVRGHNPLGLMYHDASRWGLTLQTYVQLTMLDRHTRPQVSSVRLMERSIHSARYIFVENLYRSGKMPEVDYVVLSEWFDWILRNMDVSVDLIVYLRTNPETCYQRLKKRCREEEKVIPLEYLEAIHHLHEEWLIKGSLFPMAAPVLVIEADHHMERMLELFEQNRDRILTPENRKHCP
In short: (§2)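 Recombinant enzyme (TK-1, TK-2, HSV-1 TK, VZV TK or Drosophila dNK) was used in 50 mM Tris/HCl pH 8.0 with 2.5 mM MgCl2, 10 mM DTT, 0.5 mM CHAPS, 3 mg/mL BSA, 2.5 mM ATP and 1 µM [methyl-3H]dThd. Compound was added as 5-fold dilutions, and reactions ran 30 min at 37 °C, still linear. Mixtures were spotted on DE-81 disks, washed in ammonium formate, water and ethanol, then scintillation counted. IC50 was determined.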

Feline coronavirus = test: Antiviral activity against Feline coronavirus infected in CRFK cells assessed as inhibition of virus-induced cytopathicity upto 200 uM administered after 1 hr virus adsorption period; type: functional, organism-based
Vero = test: Cytotoxicity against african green monkey Vero cells at 100 ug/ml; type: cell-based; conditions: chlorocebus sabaeus
[5] = test system: Mammalian orthoreovirus 1; test: Antiviral activity against Reovirus 1 infected in Vero cells assessed as inhibition of virus-induced cytopathicity upto 200 uM administered after 1 hr virus adsorption period; type: functional, organism-based; in short: as §1
Human alphaherpesvirus 1 = test: Antiviral activity against Herpes simplex virus type 1 infected in HEL cells assessed as inhibition of virus-induced cytopathicity upto 200 uM administered after 1 hr virus adsorption period; type: functional, organism-based; in short: as §1
Sindbis virus = test: Antiviral activity against Sindbis virus infected in Vero cells assessed as inhibition of virus-induced cytopathicity upto 200 uM administered after 1 hr virus adsorption period; type: functional, organism-based; in short: as §1
HEL = test: Cytotoxicity against human HEL cells at 100 ug/ml; type: cell-based
[6] = Inhibition of varicella zoster virus thymidine kinase assessed as inhibition of [methyl-3H]dThd phosphorylation after 30 mins by scintillation counting; design: species or system Human alphaherpesvirus 3; in short: as §2
[7] = Inhibition of Herpes simplex virus type 1 thymidine kinase assessed as inhibition of [methyl-3H]dThd phosphorylation after 30 mins by scintillation counting; design: species or system Human alphaherpesvirus 1; in short: as §2
Deoxynucleoside kinase = target: T2, Deoxynucleoside kinase (Drosophila melanogaster, UniProt Q9XZT6); test: Inhibition of Drosophila melanogaster deoxynucleoside kinase assessed as inhibition of [methyl-3H]dThd phosphorylation after 30 mins by scintillation counting; in short: as §2
T2 sequence (Q9XZT6 whole entry): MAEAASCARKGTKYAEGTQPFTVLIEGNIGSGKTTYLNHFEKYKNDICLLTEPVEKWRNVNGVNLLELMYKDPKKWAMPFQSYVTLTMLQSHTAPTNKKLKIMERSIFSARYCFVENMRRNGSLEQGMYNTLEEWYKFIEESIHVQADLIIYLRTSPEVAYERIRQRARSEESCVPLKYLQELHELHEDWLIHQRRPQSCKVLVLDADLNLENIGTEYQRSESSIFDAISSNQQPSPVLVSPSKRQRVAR

Influenza A virus [8] = test: Antiviral activity against Influenza A virus H3N2 infected in MDCK cells assessed as inhibition of virus-induced cytopathicity upto 200 uM administered after 1 hr virus adsorption period; type: functional, organism-based
Human respirovirus 3 = test: Antiviral activity against Parainfluenza virus 3 infected in Vero cells assessed as inhibition of virus-induced cytopathicity upto 200 uM administered after 1 hr virus adsorption period; type: functional, organism-based; in short: as §1
MDCK = test: Cytotoxicity against MDCK cells at 100 ug/ml; type: cell-based, Canis lupus familiaris; conditions: dog
[9] = test system: Human immunodeficiency virus 1; test: Antiviral activity against Human immunodeficiency virus 1 3B infected in human CEM cells assessed as inhibition of virus-induced giant cell formation after 4 days by microscopic method; type: functional, organism-based; conditions: CCRF-CEM, 96 h
In short: (§3)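 CEM cells (~3×10^5 cells/cm³) were infected with 100 CCID50/mL of HIV-1(IIIB) or HIV-2(ROD) and seeded into wells containing serial compound dilutions. After 4 days at 37 °C, giant (syncytium) cell formation was scored microscopically.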

[10] = test system: Respiratory syncytial virus; test: Antiviral activity against Respiratory syncytial virus infected in HeLa cells assessed as inhibition of virus-induced cytopathicity upto 200 uM administered after 1 hr virus adsorption period; type: functional, organism-based; in short: as §1
Human alphaherpesvirus 3 = test: Antiviral activity against Varicella Zoster Virus infected in human HEL cells assessed as inhibition of virus-induced cytopathicity upto 200 uM administered after 1 hr virus adsorption period; type: functional, organism-based
CCRF-CEM = test: Cytotoxicity against human CEM cells at 100 ug/ml; type: cell-based
[11] = target: Thymidine kinase, cytosolic (Homo sapiens, UniProt P04183); test: Inhibition of human recombinant cytosolic TK1 assessed as inhibition of [methyl-3H]dThd phosphorylation after 30 mins by scintillation counting; in short: as §2
Chain of Thymidine kinase, cytosolic (P04183 whole entry): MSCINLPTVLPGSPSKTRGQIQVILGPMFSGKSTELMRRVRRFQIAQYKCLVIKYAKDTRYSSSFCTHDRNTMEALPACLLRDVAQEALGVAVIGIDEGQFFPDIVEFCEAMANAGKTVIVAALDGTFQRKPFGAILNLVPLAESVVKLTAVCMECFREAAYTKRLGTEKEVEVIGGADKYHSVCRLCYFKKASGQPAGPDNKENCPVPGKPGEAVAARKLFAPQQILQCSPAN

Influenza B virus = test: Antiviral activity against influenza B virus infected in MDCK cells assessed as inhibition of virus-induced cytopathicity upto 200 uM administered after 1 hr virus adsorption period; type: functional, organism-based
Vaccinia virus = test: Antiviral activity against Vaccinia virus infected in HEL cells assessed as inhibition of virus-induced cytopathicity upto 200 uM administered after 1 hr virus adsorption period; type: functional, organism-based; conditions: Orthopoxvirus vaccinia
Coxsackievirus B4 = test: Antiviral activity against Coxsackievirus B4 infected in HeLa cells assessed as inhibition of virus-induced cytopathicity upto 200 uM administered after 1 hr virus adsorption period; type: functional, organism-based; in short: as §1
[12] = test system: Human immunodeficiency virus 2; test: Antiviral activity against Human immunodeficiency virus type 2 ROD infected in human CEM cells assessed as inhibition of virus-induced giant cell formation after 4 days by microscopic method; type: functional, organism-based; conditions: Human immunodeficiency virus 2, ISOLATE ROD, CCRF-CEM, 96 h; in short: as §3
Punta Toro virus = test: Antiviral activity against Punta Toro virus infected in Vero cells assessed as inhibition of virus-induced cytopathicity upto 200 uM administered after 1 hr virus adsorption period; type: functional, organism-based; in short: as §1
Human betaherpesvirus 5 = test: Antiviral activity against Human cytomegalovirus infected in human HEL cells assessed as inhibition of virus-induced cytopathicity upto 200 uM administered after 1 hr virus adsorption period; type: functional, organism-based

Structure (SMILES)	inhibition [1]	Activity [2]	Activity (HeLa)	inhibition (Human alphaherpesvirus 2)	inhibition (Influenza A virus [3])	inhibition (Feline coronavirus)	Activity (Vero)	inhibition [5]	inhibition (Human alphaherpesvirus 1)	inhibition (Sindbis virus)	Activity (HEL)	inhibition (Influenza A virus [8])	inhibition (Human respirovirus 3)	Activity (MDCK)	EC50 [9]	inhibition [10]	inhibition (Human alphaherpesvirus 3)	Activity (CCRF-CEM)	inhibition (Influenza B virus)	inhibition (Vaccinia virus)	further results
Nc1ccn([C@H]2C[C@@H](O)CO2)c(=O)n1	inactive	Non-toxic	Non-toxic	inactive	inactive	inactive	Non-toxic	inactive	inactive	inactive	Non-toxic	inactive	inactive	Non-toxic	> 100 µg/mL	inactive	inactive	Non-toxic	inactive	inactive	IC50 [4]: > 1010 µM; IC50 [6]: > 200 µg/mL; IC50 [7]: > 200 µg/mL; IC50 (Deoxynucleoside kinase): > 1010 µM; IC50 [11]: 1010 µM; inhibition (Coxsackievirus B4): inactive; EC50 [12]: > 100 µg/mL; inhibition (Punta Toro virus): inactive; inhibition (Human betaherpesvirus 5): inactive
O=c1ccn([C@H]2C[C@@H](O)CO2)c(=O)[nH]1	inactive	Non-toxic	Non-toxic	inactive	inactive	inactive	Non-toxic	inactive	inactive	inactive	Non-toxic	inactive	inactive	Non-toxic	> 100 µg/mL	inactive	inactive	Non-toxic	inactive	inactive	IC50 [4]: 303 µM; IC50 [6]: > 200 µg/mL; IC50 [7]: > 200 µg/mL; IC50 (Deoxynucleoside kinase): > 1010 µM; inhibition (Coxsackievirus B4): inactive; EC50 [12]: > 100 µg/mL; inhibition (Punta Toro virus): inactive; inhibition (Human betaherpesvirus 5): inactive
CC(=O)Nc1ccn([C@H]2C[C@@H](O)CO2)c(=O)n1	inactive	Non-toxic	Non-toxic	inactive	inactive	inactive	Non-toxic	inactive	inactive	inactive	Non-toxic	inactive	inactive	Non-toxic	> 100 µg/mL	inactive	inactive	Non-toxic	inactive	inactive	inhibition (Coxsackievirus B4): inactive; EC50 [12]: > 100 µg/mL; inhibition (Punta Toro virus): inactive; inhibition (Human betaherpesvirus 5): inactive
Nc1ncnc2c1ncn2[C@H]1C[C@@H](O)CO1	inactive	Non-toxic	Non-toxic	inactive	inactive	inactive	Non-toxic	inactive	inactive	inactive	Non-toxic	inactive	inactive	Non-toxic	> 100 µg/mL	inactive	inactive	Non-toxic	inactive	inactive	IC50 [4]: > 904 µM; IC50 [6]: > 200 µg/mL; IC50 [7]: > 200 µg/mL; IC50 (Deoxynucleoside kinase): > 904 µM; IC50 [11]: > 904 µM; inhibition (Coxsackievirus B4): inactive; EC50 [12]: > 100 µg/mL; inhibition (Punta Toro virus): inactive; inhibition (Human betaherpesvirus 5): inactive
